Consider 56 compounds from ChEMBL document CHEMBL4038333, “Nonacidic Farnesoid X Receptor Modulators” (J Med Chem, 2017).

The source made the active and inactive calls. No cut-off for these calls is given here.

The target of one data set is T1, Bile acid receptor (Homo sapiens, UniProt Q96RI1).
T1 sequence (Q96RI1 whole entry): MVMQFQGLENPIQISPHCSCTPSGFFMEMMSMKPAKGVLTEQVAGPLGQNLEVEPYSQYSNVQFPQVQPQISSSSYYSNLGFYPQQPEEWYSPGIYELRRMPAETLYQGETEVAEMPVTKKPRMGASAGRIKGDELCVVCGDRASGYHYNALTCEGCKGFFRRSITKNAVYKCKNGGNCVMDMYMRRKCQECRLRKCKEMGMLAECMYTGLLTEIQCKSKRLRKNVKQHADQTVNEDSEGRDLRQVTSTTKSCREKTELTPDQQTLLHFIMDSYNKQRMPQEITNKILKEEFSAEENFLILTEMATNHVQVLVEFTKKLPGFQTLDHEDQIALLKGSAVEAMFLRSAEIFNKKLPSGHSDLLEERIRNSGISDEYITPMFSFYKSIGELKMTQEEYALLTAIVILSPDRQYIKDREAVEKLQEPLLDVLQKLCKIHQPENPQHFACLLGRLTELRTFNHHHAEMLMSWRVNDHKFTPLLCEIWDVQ
The experiment in a line: Transactivation of human FXR expressed in human HeLa cells co-expressing BSEP after 24 hrs by dual-glo luciferase reporter gene assay. The class given is cell-based. Summed up: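 Full-length reporter system with constitutive expression of hFXR and hRXR. A constitutive Renilla luciferase served for normalization and as a toxicity control. Maximum relative activation was expressed against a reference FXR agonist at 3 µM, set as 100%.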

Data set [1] addresses T2, Bile acid receptor (Homo sapiens) (UniProt Q96RI1).
T2 sequence (whole entry): T1 sequence (Q96RI1 whole entry)
The experiment in a line: Transactivation of human FXR expressed in human HeLa cells co-expressing BSEP at 3 uM after 24 hrs by dual-glo luciferase reporter gene assay relative to GW4064. Type of data set: cell-based. Summed up:
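Full-length FXR reporter gene assay with constitutively expressed hFXR and hRXR, plus renilla luciferase for normalization and toxicity control. Maximum relative activation is expressed against the reference agonist at 3 µM, set as 100%.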

Data set [2] in a line: Lipophilicity, logD of compound at pH 7.4 by LC-MS analysis. The class given is physicochemical. To be noted: buffer.
For the next data set, the system named is HepG2. The experiment in a line: Cytotoxicity against human HepG2 cells at 50 uM after 48 hrs by WST-1 assay. The class given is cell-based. To be noted: hepg2, 48 h. The method, boiled down:
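HepG2 hepatocarcinoma cells were tested for viability by WST-1 (water-soluble tetrazolium) assay, with concentrations up to 100 µM.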

The species named for a further data set is Rattus norvegicus. As to the kind of experiment: Displacement of [3H]Ro15-4513 from GABAa receptor in Sprague-Dawley rat cerebral cortical membranes up to 10 uM after 1 hr by scintillation counting.

Consider `Cc1ccc2nc(/C=C/c3ccccc3)c(NCc3ccccc3)n2c1`, for which the EC50 at Bile acid receptor (read-out: EC50) worked out at 1160 nM. This compound came in with a max activation in data set [1] of 13%. `O=C(O)c1ccn2c(NCc3ccccc3)c(-c3cccs3)nc2c1`: on Bile acid receptor (hela), the EC50 result is reported as “Not Active”. Further, the max activation entry in data set [1] was “inactive”. Take `Cc1ccc2nc(-c3cccs3)c(N[C@@H](C)c3ccccc3)n2c1`: at Bile acid receptor (read-out: EC50), the EC50 is 1300 nM. This compound also registered a max activation in data set [1] of 12%. Consider `Cc1ccc2nc(-c3ccoc3)c(NCc3ccccc3)n2c1`, for which the EC50 on Bile acid receptor (read-out: EC50) is 1900 nM. Also, the max activation in data set [1] came to 16%.

Regarding `Cc1ccc2nc(-c3ccc(F)c(Cl)c3)c(NCc3ccccc3)n2c1`, the EC50 on Bile acid receptor (read-out: EC50) turned out to be 26 nM. For the same compound, the max activation in data set [1] was 54%. The like results for `Cc1ccc2nc(CCc3ccccc3)c(NCc3ccccc3)n2c1` were, in that order, 310 nM and 12%. As to `c1ccc(CNc2c(-c3cccs3)nc3cnccn23)cc1`, the EC50 entry on Bile acid receptor (hela) is “Not Active”. Besides, the max activation result in data set [1] is “inactive”. As to `Cc1ccc2nc(-c3cccs3)c(Cc3ccccc3)n2c1`, the concentration giving a half-maximal response (EC50) at Bile acid receptor (read-out: EC50) came to 810 nM. Also, in data set [1], the max activation was 12%. The like results for `Cc1ccc2nc(-c3ccccc3C)c(NCc3ccccc3)n2c1` were, in that order, 260 nM and 35%. Compound `C[C@H](CCC(=O)O)[C@H]1CC[C@H]2[C@@H]3[C@H](O)C[C@@H]4C[C@H](O)CC[C@]4(C)[C@H]3CC[C@]12C` [CHENODIOL] returned a logD in data set [2] of 0.53. Take `Cc1ccc2nc(-c3ccco3)c(NCc3ccccc3)n2c1`: the EC50 on Bile acid receptor (read-out: EC50) was found to be 560 nM. The compound further had a max activation in data set [1] of 17%. The like results for `COc1ccc(-c2nc3ccc(C)cn3c2NCc2ccccc2)cc1` were, in that order, 1270 nM and 16%. As to `Cc1ccc2nc(-c3cc(Cl)ccn3)c(NCc3ccccc3)n2c1`, at Bile acid receptor (read-out: EC50), the EC50 was determined as 1.5 nM. In addition, the max activation in data set [1] came to 27%. On to `CC[C@H]1[C@@H](O)[C@@H]2[C@H](CC[C@]3(C)[C@@H]([C@H](C)CCC(=O)O)CC[C@@H]23)[C@@]2(C)CC[C@@H](O)C[C@@H]12` [OBETICHOLIC ACID], for which, in data set [2] (read-out: logD), the logD was determined as 0.81. Moreover, in the data set with HepG2, the Activity result was “Toxic”. For the compound `Fc1ccc2nc(-c3cccs3)c(NCc3ccccc3)n2c1`, the EC50 result on Bile acid receptor (hela) is recorded as “Not Active”. Also, in data set [1], the max activation result is “inactive”.

`Cc1ccc2nc(-c3cccc(Cl)n3)c(NCc3ccccc3)n2c1`: the EC50 at Bile acid receptor (read-out: EC50) came to 80 nM. In data set [1], this compound displayed a max activation of 31%. The like results for `Cc1ccc2nc(-c3ccc(Br)cc3)c(NCc3ccccc3)n2c1` were, in that order, 430 nM and 14%. On to `Cc1ccc2nc(-c3ccncc3)c(NCc3ccccc3)n2c1`, for which the half-maximal effective concentration (EC50) on Bile acid receptor (read-out: EC50) was found to be 2000 nM. The compound further had a max activation in data set [1] of 15%. The like results for `Cc1ccc2nc(-c3ccc(-c4ccccc4)cc3)c(NCc3ccccc3)n2c1` were, in that order, 81 nM and 17%. For the compound `CC(C)c1onc(-c2c(Cl)cccc2Cl)c1COc1ccc(/C=C/c2cccc(C(=O)O)c2)c(Cl)c1`, the pH-dependent lipophilicity (logD) in data set [2] (read-out: logD) stood at 1.01. Further, the Activity result with HepG2 is listed as “Toxic”. For the compound `Cc1cccc(-c2nc3ccc(C)cn3c2NCc2ccccc2)c1`, the EC50 on Bile acid receptor (read-out: EC50) is 180 nM. In data set [1], the max activation was 14%. For `Cc1ccc2nc(-c3cccs3)c(NCc3ccccc3)n2c1` the same measures were 540 nM and 15%.

As to `COc1cccc(-c2nc3ccc(C)cn3c2NCc2ccccc2)c1`, the EC50 on Bile acid receptor (read-out: EC50) is 250 nM. The same compound registered a max activation in data set [1] of 16%. On to `Cc1ccc2nc(-c3ccc4ccccc4c3)c(NCc3ccccc3)n2c1`, for which, on Bile acid receptor (read-out: EC50), the EC50 worked out at 210 nM. Further, the max activation in data set [1] came out at 18%. As for `Cc1ccc2nc(-c3ccc(F)cc3)c(NCc3ccccc3)n2c1`, the EC50 at Bile acid receptor (read-out: EC50) was 170 nM. The max activation in data set [1] stood at 21%. As to `CCc1ccn2c(NCc3ccccc3)c(-c3cccs3)nc2c1`, at Bile acid receptor (read-out: EC50), the EC50 worked out at 1200 nM. Further, in data set [1], the max activation is 16%. With `Cc1ccc2nc(-c3ccc(Cl)cc3)c(NCc3ccccc3)n2c1`, the EC50 at Bile acid receptor (read-out: EC50) was determined as 240 nM. This compound came in with a max activation in data set [1] of 14%. Turning to `COc1ccc2nc(-c3cccs3)c(NCc3ccccc3)n2c1`, the half-maximal effective concentration (EC50) on Bile acid receptor (read-out: EC50) stood at 830 nM. In data set [1], this compound had a max activation of 18%. The like results for `Clc1ccc2nc(-c3cccs3)c(NCc3ccccc3)n2c1` were, in that order, 160 nM and 26%. As for `Cc1cccc2nc(-c3cccs3)c(NCc3ccccc3)n12`, the EC50 entry at Bile acid receptor (hela) is on record as “Not Active”. Moreover, in data set [1], the max activation entry was “inactive”. As to `Cc1ccc2nc(-c3cccs3)c(NCCCc3ccccc3)n2c1`, on Bile acid receptor (read-out: EC50), the EC50 was 230 nM. In data set [1], this compound yielded a max activation of 18%. For the compound `Cc1ccc2nc(-c3ccccc3Cl)c(NCc3ccccc3)n2c1`, the EC50 result at Bile acid receptor (hela) was “Not Active”. Moreover, the max activation result in data set [1] was “inactive”. In the case of `Cc1ccc(-c2nc3ccc(C)cn3c2NCc2ccccc2)cc1`, the EC50 at Bile acid receptor (read-out: EC50) is 130 nM. For the same compound, in data set [1], the max activation amounted to 14%. For `COc1ccc(-c2nc3ccc(C)cn3c2NCc2ccccc2)cc1OC` the same measures were 910 nM and 16%.

`Cc1ccc2nc(-c3ccc(Cl)c(Cl)c3)c(NCc3ccccc3)n2c1`: the EC50 on Bile acid receptor (read-out: EC50) was 24 nM. The compound further yielded a max activation in data set [1] of 19%. The like results for `Cc1ccc2nc(-c3nc(C)cs3)c(NCc3ccccc3)n2c1` were, in that order, 220 nM and 19%. As to `Cc1ccc2nc(-c3cnccn3)c(NCc3ccccc3)n2c1`, the EC50 on Bile acid receptor (read-out: EC50) was determined as 1200 nM. The same compound yielded a max activation in data set [1] of 18%. As to `Cc1ccc2nc(-c3cccnc3)c(NCc3ccccc3)n2c1`, the EC50 at Bile acid receptor (read-out: EC50) is 520 nM. The compound further came in with a max activation in data set [1] of 17%. For `c1ccc(CNc2c(-c3cccs3)nc3ccc(-c4ccccc4)cn23)cc1` the same measures were 200 nM and 17%.

For the compound `Cc1ccc2nc(C3CCCCC3)c(NCc3ccccc3)n2c1`, on Bile acid receptor (hela), the EC50 result is “Not Active”. In addition, the max activation entry in data set [1] is “inactive”. As for `Cc1ccc2nc(-c3cccc(Cl)c3)c(NCc3ccccc3)n2c1`, at Bile acid receptor (read-out: EC50), the EC50 is 16 nM. In addition, the max activation in data set [1] came to 20%. For `Cc1ccc2nc(-c3ccc(Cl)cn3)c(NCc3ccccc3)n2c1` the same measures were 7.4 nM and 46%.

In the case of `Cc1ccc(CNc2c(-c3cccs3)nc3ccc(C)cn23)cc1`, the EC50 on Bile acid receptor (read-out: EC50) turned out to be 220 nM. The same compound had a max activation in data set [1] of 14%. The like results for `Cc1ccc2nc(-c3cccs3)c(N[C@H](C)c3ccccc3)n2c1` were, in that order, 3200 nM and 14%. With `Cc1ccc2nc(-c3cccs3)c(NCCc3ccccc3)n2c1`, at Bile acid receptor (read-out: EC50), the EC50 came out at 1000 nM. For the same compound, in data set [1], the max activation came out at 12%.

In the case of `c1ccc(CNc2c(-c3cccs3)nc3ccccn23)cc1`, at Bile acid receptor (read-out: EC50), the EC50 turned out to be 4000 nM. Moreover, the max activation in data set [1] is 14%. For `Cc1ccc2nc(-c3cccn3C)c(NCc3ccccc3)n2c1` the same measures were 1100 nM and 17%. For `Cc1ccc2nc(-c3ccc4c(c3)OCCO4)c(NCc3ccccc3)n2c1`, the EC50 on Bile acid receptor (read-out: EC50) was 170 nM. The same compound returned a max activation in data set [1] of 15%. For `Cc1ccc2nc(-c3cccs3)c(NCCCCc3ccccc3)n2c1` the same measures were 750 nM and 17%. As for `COc1ccc(CNc2c(-c3cccs3)nc3ccc(C)cn23)cc1`, the EC50 at Bile acid receptor (read-out: EC50) worked out at 170 nM. Further, the max activation in data set [1] worked out at 14%. In the case of `Cc1ccc2nc(Cc3ccccc3)c(NCc3ccccc3)n2c1`, on Bile acid receptor (hela), the EC50 entry is “Not Active”. Also, in data set [1], the max activation entry is “inactive”. In the case of `Cc1ccc2nc(-c3ccccn3)c(NCc3ccccc3)n2c1`, in the data set listed under Rattus norvegicus, the inhibition result was “inactive”. The max activation in data set [1] stood at 19%.

As to `FC(F)(F)c1ccc2nc(-c3cccs3)c(NCc3ccccc3)n2c1`, the EC50 at Bile acid receptor (read-out: EC50) worked out at 460 nM. The compound further yielded a max activation in data set [1] of 14%. In the case of `Cc1ccc2nc(-c3ccsc3)c(NCc3ccccc3)n2c1`, the EC50 on Bile acid receptor (read-out: EC50) was 830 nM. In data set [1], the max activation came out at 17%.

`Cc1ccc2nc(-c3ccccc3)c(NCc3ccccc3)n2c1`: the EC50 at Bile acid receptor (read-out: EC50) turned out to be 280 nM. The compound also had a max activation in data set [1] of 16%. On to `Brc1ccc2nc(-c3cccs3)c(NCc3ccccc3)n2c1`, for which the EC50 at Bile acid receptor (read-out: EC50) worked out at 500 nM. This compound also registered a max activation in data set [1] of 14%.
